Tests used:
[1] = test system: antiphenamacril mAb; assay: ic-ELISA for sensitivity and specificity of the mAb; assay type: binding, Balb/c mice; settings: for Cross-reactivity: CR = IC50(analyte)/IC50(structural analogue) x 100%; for IC50: ic-ELISA, standards in 10% methanol-PBS
Method in brief: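 Ic-ELISA with purified mAb (ascites, Protein G column). Phenamacril standards at 0–500 ng/mL (500 to 1.95 in twofold steps) in 10% methanol-PBS; 50 μL standard and 50 μL mAb per well. IC50 taken as sensitivity. Cross-reactivity run with four methoxyacrylate analogues: IC50(analyte)/IC50(analogue) × 100%.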

[2] = test system: Au@PDA-mAb probe; assay: dual-readout immunochromatographic strip; assay type: binding
Method in brief: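 Standards and analogues at 0.63–20 ng/mL in PBS with 10% methanol were applied to the strip sample pad (100 μL). Au@PDA-mAb probe sat on the conjugate pad. T line held phenamacril-OVA plus QDs-OVA; C line held anti-mouse IgG. Colour read by eye as T-line red loss against the C line. Fluorescence read as green T-line intensity under UV.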

[3] = test system: Au@PDA-mAb probe; assay: dr-ICGA on wheat flour samples; assay type: binding; settings: n = 5
Method in brief: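 Phenamacril-free flour (5 g, confirmed by LC-MS/MS) in 10 mL ultrapure water, vortexed 2 min, spiked with standard to 0.0125–0.20 mg/kg; water-only blank at 0 mg/kg. Residue redissolved in 1 mL 10% methanol-PBS, then diluted 10-fold. 100 μL applied to the strip. Read by eye as −, ± or +, with cut-offs <0.05, 0.05–0.1 and >0.1 mg/kg.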

[4] = test system: antisera; assay: ic-ELISA of antiserum of the immunized mouse; assay type: binding, Balb/c mice; settings: phenamacril at 1 μg/mL, mouse used for fusion (titer 80,000)
[5] = Jiangxi red soil; cited from earlier work
[6] = activated sludge; cited from earlier work

CO/C=C(/C(=O)OC)c1ccccc1Oc1cc(Oc2ccccc2C#N)ncn1 [Azoxystrobin]
Cross-reactivity [1]: <0.35%
Cross-reactivity ([1]; listed as azoxystrobin): < 0.35%
IC50 [1]: >5,000 ng/mL

COc1c(F)c(F)c(C(=O)NCc2ncc(C(F)(F)F)cc2Cl)c(F)c1F [Fluopimomide]
Cross-reactivity [1]: <0.35%
Cross-reactivity ([1]; listed as fluopimomide): < 0.35%
IC50 [1]: >5,000 ng/mL

CCOC(=O)C(C#N)=C(N)c1ccccc1 [Phenamacril, 2-cyano-3-amino-3-phenylacrylic acetate]
Cross-reactivity [1]: 100%
IC50 [1]: 17.46 ng/mL
reaction on the T line of the dual-readout strip ([2]; 20 ng/mL loaded, visual and UV readout): strong positive reaction on the T line
limit of detection (cutoff value) ([2]; dr-ICGA, colorimetric and fluorescent readout, within 10 min): 5 ng/mL
dr-ICGA visual result (dilute 10 times) ([3]; wheat flour spiked 0.0125 mg/kg): −, −, −, −, −,
dr-ICGA visual result (dilute 10 times) ([3]; wheat flour spiked 0.025 mg/kg): −, ± , −, ± , −,
dr-ICGA visual result (dilute 10 times) ([3]; wheat flour spiked 0.05 mg/kg): ±, ± , ± , ± , ± ,
dr-ICGA visual result (dilute 10 times) ([3]; wheat flour spiked 0.1 mg/kg): ±, + , + , + , + ,
dr-ICGA visual result (dilute 10 times) ([3]; wheat flour spiked 0.2 mg/kg): +, + , + , + , + ,
inhibition rate [4]: approximately 70.8%
mobility in soil [5]: moderately mobile
degradation [6]: degrades slowly

CO/C=C(/C(=O)OC)c1ccccc1COc1cccc(C(F)(F)F)n1 [Picoxystrobin]
Cross-reactivity [1]: <0.35%
Cross-reactivity ([1]; listed as picoxystrobin): < 0.35%
IC50 [1]: >5,000 ng/mL

COC(=O)N(OC)c1ccccc1COc1ccn(-c2ccc(Cl)cc2)n1 [Pyraclostrobin]
Cross-reactivity [1]: <0.35%
Cross-reactivity ([1]; listed as pyraclostrobin): < 0.35%
IC50 [1]: >5,000 ng/mL

— article PMC11838921 (Journal of agricultural and food chemistry, 2024)
